Hits are enriched below; roughly 1.2% of the tested compounds scored in any of these assays.
IDE act: IDE (human) activation, cell-based. P14735. HEK cells, FAbeta-B cleavage, fluorescence polarization; 0% vehicle, 100% cell-free pure enzyme wells. activation, % at 5.96 µM. 0.073% of 340,000 active;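 active = activation above the mean of all tested compounds plus 3 SD, set per screening campaign, cut at about 17% in these data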
ARFGAP1 inh: inhibitors of rat ARFGAP1; Arfgap1-stimulated ARF1 GTP hydrolysis, GDP FP detection; inhibition, % at 16.5 µM; 0.26% of 360,000 active; AID 651572;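 active = inhibition above a per-plate limit, mean inhibition of low control wells plus 3 SD, cut at about 25% in these data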;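 note: 0% = DMSO wells with enzyme and 100% = wells lacking Arfgap1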
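Material: rat Arfgap1 catalytic domain, aa 1-136; also added: human ARF1(Δ1-17)-GTP substrate; compound dosing: one concentration, 16.5 µM, DMSO 1.26%; incubation: GTP hydrolysis reaction 2 h at 25 °C; measured by: Tracer-displacement fluorescence polarization with EDTA stop, 620/688 nm; evaluation: % inhibition from polarization; repeats: one replicate per compound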
PREPL inh: inhibitors of human prolyl oligopeptidase-like enzyme PREPL | recombinant PREPL, fluorescence polarization activity-based probe | inhibition, % at 5.96 µM | 0.68% of 320,000 active | AID 2751; in the data active = inhibition above about 43%;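 note: 0% = enzyme with DMSO and 100% = wells lacking enzyme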
ASAP1 inh: ASAP1 ArfGAP inhibition | ASAP1-stimulated ARF1 GTP hydrolysis, GDP FP detection | 0.19% of 360,000 active | inhibition, % at 16.5 µM | AID 624377; in the data active = inhibition above about 25%;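 note: 0% = vehicle with enzyme and substrate and 100% = no enzyme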
IDE cell inh: inhibitors of human insulin-degrading enzyme in cells; 0.41% of 320,000 active; inhibition, % at 5.59 µM; P14735; HEK cells, FAbetaB cleavage, fluorescence polarization;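 active = percent inhibition above the average of all tested compounds plus 3 SD, set per screening campaign, cut at about 16% in these data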;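 note: IDE supplied by intact live HEK cells; FP after avidin binding of uncleaved biotin substrate so inhibition keeps polarization high; 0% = DMSO wells and 100% = 60 µM reference IDE inhibitor Ii1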
* hit, by the source's call; ! = not active in a repeat.

`COC(=O)c1cc2c(c3c4cc(OC)ccc4n(S(=O)(=O)c4ccc(F)cc4)c13)C(=O)N(CC(C)C)C2` gave ARFGAP1 inh 11.9 and ASAP1 inh -5.2.
c1coc(C2Nc3cccc4cccc(c34)N2)c1 was read as PREPL inh 43.4* and IDE cell inh -3.6.
Screening CCOP(=O)(OCC)c1nc(-c2cccc3ccccc23)oc1NCc1ccc(OC)cc1 returned IDE act 2.5, ARFGAP1 inh 11.1, PREPL inh 4.7, ASAP1 inh 1.3 and IDE cell inh 3.9.
For COc1ccc(CN2C(=O)C(CC(=O)NC(c3ccccc3)c3ccccc3)CC(C(=O)N(C(C)C)C(C)C)=C2C)cc1 (configuration not stated) the results were ARFGAP1 inh 4.0 and ASAP1 inh -3.7.
`COc1ccc(OC)c(CN2CCN(C(=O)c3ccco3)CC2)c1` gave IDE act 2.7, ARFGAP1 inh 6.5, PREPL inh 1.9, ASAP1 inh 9.9 and IDE cell inh 3.5.
For CSc1ccc(SC2CN(Cc3ccc(C)cc3)S(=O)(=O)C2)cc1 (configuration not stated) the results were ARFGAP1 inh 8.5 and ASAP1 inh 15.4.
For O=C(Nc1ccc(-c2nc3ccccc3o2)cc1)c1ccc2c(c1)OCO2 the results were IDE act 17.8*, ARFGAP1 inh 4.4, PREPL inh -1.5, ASAP1 inh 10.2 and IDE cell inh -4.2.
`O=C(O)C1=CC(=C(c2ccc(O)c(C(=O)O)c2)c2ccc(O)c(C(=O)O)c2)C=CC1=O` gave PREPL inh 79.7* and IDE cell inh -2.1.
CC(=O)Nc1ccc(OCC(O)CN2CCN(c3cc(Cl)ccc3C)CC2)cc1 (configuration not stated) was read as IDE act 1.2, ARFGAP1 inh 1.5, PREPL inh 9.4, ASAP1 inh 5.5 and IDE cell inh -8.0.
For O=C(OCc1ccccc1)N1CCC2CC1c1ccc(N3CCN(Cc4ccccc4)CC3)cc12 (configuration not stated) the results were ARFGAP1 inh 22.1 and ASAP1 inh -8.3.
O=C(c1cc([N+](=O)[O-])ccc1N1CCOCC1)N1CCN(c2ccc([N+](=O)[O-])cc2)CC1 was read as IDE act 29.6*, ARFGAP1 inh 9.5, PREPL inh 33.3, ASAP1 inh -3.6 and IDE cell inh -15.2.
For CC[C@@H](C)[C@H](CNC)NC[C@@H](Cc1cccc2ccccc12)NCCc1cccc(C(F)(F)F)c1 the results were IDE act 29.3*, ARFGAP1 inh 0.8, PREPL inh 28.7, ASAP1 inh 7.7 and IDE cell inh 5.2.
`COc1ccc(Cn2c(SCc3cc(C)ccc3C)nc3cc(OC)c(OC)cc3c2=N)cc1` gave IDE act 26.6*, ARFGAP1 inh -5.4, PREPL inh 15.6, ASAP1 inh 1.6 and IDE cell inh 0.8.
For CCOc1ncnc2c1[nH]c1ccccc12 the results were IDE act -12.3, ARFGAP1 inh 3.1, PREPL inh -3.7, ASAP1 inh 0.8 and IDE cell inh 18.3*.
Screening CC(C)C(NC(=O)OCc1ccccc1)C(=O)N1CCOCCOCCOCC1 (configuration not stated) returned IDE act 2.8, ARFGAP1 inh -0.4, PREPL inh -11.8, ASAP1 inh -3.6 and IDE cell inh -2.8.
For Cc1ccc(NC2C(=O)NC(=O)NC2=O)cc1 the results were IDE act 0.7, ARFGAP1 inh 16.7 and ASAP1 inh 31.8*.
Screening CN(C)CCCN(C(=O)COc1ccc(Cl)cc1)c1nc2c(F)cccc2s1 returned IDE act 1.1, ARFGAP1 inh -11.1, PREPL inh -24.0, ASAP1 inh 1.2 and IDE cell inh -5.3.
`Clc1cccc(CN2CCN(c3ncc(Cc4ccccc4)cn3)CC2)c1Cl` gave ARFGAP1 inh -3.1 and ASAP1 inh -1.0.
For COc1cc(/C=C2\SC(=O)N(c3ccc(O)cc3)C2=O)cc(OC)c1OC the results were IDE act 3.7, ARFGAP1 inh 9.9, PREPL inh 0.9, ASAP1 inh 9.4 and IDE cell inh 1.1.
For C#CCN(Cc1ccco1)C(=O)c1nnc2c3ccccc3n(S(=O)(=O)c3ccc(C)cc3)c2n1 the results were ARFGAP1 inh -0.6 and ASAP1 inh -7.0.
For COC(=O)[C@]12C[C@H](CC(=O)N3CCCC3)C(=O)N(CCC3=CCCCC3)C1=C[C@H](C(C)(C)C)O[C@@H]2C the results were ARFGAP1 inh -6.5 and ASAP1 inh -4.9.
For CC(CCC(C)C(C)(C)C)[C@@H]1CC[C@H]2C3C[C@H](OS(O)(=S)=S)[C@H]4C[C@H](OS(O)(=S)=S)[C@@H](OS(O)(=S)=S)C[C@]4(C)[C@H]3CC[C@]12C (some centres not stated) (tested in a mixture with another compound) the results were IDE act 11.4, PREPL inh 46.3*! and IDE cell inh -10.5.
For O=C(c1cc([N+](=O)[O-])ccc1N1CCOCC1)N1CCCCC1 the results were IDE act 1.2, ARFGAP1 inh 4.6, PREPL inh 1.8, ASAP1 inh 13.0 and IDE cell inh -4.4.
`Cc1ccc2nc(N(CCCN(C)C)C(=O)COc3ccc(Cl)cc3)sc2c1` gave IDE act 21.8*, ARFGAP1 inh -2.1, PREPL inh -76.1, ASAP1 inh 6.3 and IDE cell inh 0.2.
O=C(O)c1cn(-c2ccc(F)cc2)c2cc(N3CCNCC3)c(F)cc2c1=O was read as IDE act 3.1, ARFGAP1 inh -2.6 and ASAP1 inh -0.9.
`CCCc1nc2ccccc2c(C(=O)OCC(=O)Nc2ccc(S(=O)(=O)N3CCOCC3)cc2)c1CC` gave IDE act 8.1, ARFGAP1 inh 9.1, PREPL inh 5.7, ASAP1 inh 3.7 and IDE cell inh 0.2.
`COC(=O)/C=C1/SC(=NC(=O)c2ccc(F)cc2)NC1=O` gave ARFGAP1 inh -9.7, PREPL inh 0.6, ASAP1 inh -6.5 and IDE cell inh 2.0.
Cc1ccc(N=Nc2c(N)nn(-c3ccccc3)c2N)cc1 was read as IDE act -5.1, ARFGAP1 inh 3.3, PREPL inh 62.3*, ASAP1 inh -2.7 and IDE cell inh 3.2.
Cc1c2ccccc2cc[n+]1CCCS(=O)(=O)[O-] was read as IDE act -1.9, ARFGAP1 inh -9.2, PREPL inh -5.3, ASAP1 inh -2.0 and IDE cell inh -1.6.
Screening CC1(C)OC(=O)C2=C(CC(CCc3ccccc3)OC2CCc2ccccc2)O1 (configuration not stated) returned ARFGAP1 inh 7.5 and ASAP1 inh -2.0.
Screening CC1CN(S(=O)(=O)c2ccc(C(=O)Nc3nncs3)cc2)CC(C)O1 (configuration not stated) returned IDE act 25.8*, ARFGAP1 inh 8.5, PREPL inh 21.4, ASAP1 inh 11.3 and IDE cell inh 1.5.
Screening CCOC(=O)C1=CC[C@@H](c2ccccc2Cl)N(S(=O)(=O)c2ccc(C)cc2)[C@H]1C(=O)OCC returned IDE act 0.1, ARFGAP1 inh 4.7, PREPL inh 1.3, ASAP1 inh 4.6 and IDE cell inh -1.8.
